Assay results published in ChEMBL document CHEMBL4689842, “EUbOPEN Chemogenomics Library wave 1” (2021).

Legend:
[1] = system: U2OS; assay: Multiplex assay against U2OS; assay type: toxicity, cell-based; conditions: human
Procedure, shortened: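 Compound was added to live cells that had been stained at seeding with Hoechst33342, BioTracker Green Microtubule Cytoskeleton Dye, MitoTracker Red and Annexin V Alexa Fluor 680, and imaging followed on a CQ1 microscope at 37°C and 5% CO2. CellPathfinder machine-learning gating divided cells into Hoechst high-intensity objects or normal cells, normal cells into healthy, pyknosed or fragmented nuclei, and pyknosed cells into mitotic or apoptotic. Tubulin, mitochondrial-mass and membrane-permeability phenotypes are per cents of healthy-nucleus cells.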

[2] = system: Fibroblast; assay: Incucyte cell viability with human fibroblast; assay type: toxicity, cell-based; conditions: 10 µM, compound concentration 10 uM; further: filed as whole numbers so only -1 and 0 and 1 occur
[3] = 12 h, 1 µM, compound concentration 1 uM, replicate 1
[4] = 12 h, 1 µM, compound concentration 1 uM, replicate 2
[5] = 12 h, 10 µM, compound concentration 10 uM, replicate 1
[6] = 12 h, 10 µM, compound concentration 10 uM, replicate 2
[7] = 24 h, 1 µM, compound concentration 1 uM, replicate 1
[8] = 24 h, 1 µM, compound concentration 1 uM, replicate 2
[9] = 24 h, 10 µM, compound concentration 10 uM, replicate 1
[10] = 24 h, 10 µM, compound concentration 10 uM, replicate 2

## Cl.Cl.NC1(c2ccc(-c3nc4ccn5c(=O)[nH]nc5c4cc3-c3ccccc3)cc2)CCC1
[1]; [3]
  Population Apoptotic (%): 53%
  Population Fragmented Nuclei (%): 11%
  Population Healthy Nuclei (%): 81%
  Population Hoechst High Intensity Objects (%): 1%
  Population Membrane Permeable-Phenotype (%): 20%
  Population Mitochondria Different-Phenotype (%): 13%
  Population Mitotic Cells (%): 46%
  Population Normal (%): 98%
  Population Pyknosed Nuclei (%): 6%
  Population Tubulin-Different-Phenotype (%): 14%
  Total Cell Count: 154
[1]; [4]
  Population Apoptotic (%): 50%
  Population Fragmented Nuclei (%): 17%
  Population Healthy Nuclei (%): 77%
  Population Hoechst High Intensity Objects (%): 12%
  Population Membrane Permeable-Phenotype (%): 10%
  Population Mitochondria Different-Phenotype (%): 17%
  Population Mitotic Cells (%): 50%
  Population Normal (%): 87%
  Population Pyknosed Nuclei (%): 4%
  Population Tubulin-Different-Phenotype (%): 19%
  Total Cell Count: 116
[1]; [5]
  Population Apoptotic (%): 22%
  Population Fragmented Nuclei (%): 16%
  Population Healthy Nuclei (%): 40%
  Population Hoechst High Intensity Objects (%): 9%
  Population Membrane Permeable-Phenotype (%): 28%
  Population Mitochondria Different-Phenotype (%): 53%
  Population Mitotic Cells (%): 77%
  Population Normal (%): 90%
  Population Pyknosed Nuclei (%): 42%
  Population Tubulin-Different-Phenotype (%): 70%
  Total Cell Count: 190
[1]; [6]
  Population Apoptotic (%): 11%
  Population Fragmented Nuclei (%): 26%
  Population Healthy Nuclei (%): 42%
  Population Hoechst High Intensity Objects (%): 16%
  Population Membrane Permeable-Phenotype (%): 16%
  Population Mitochondria Different-Phenotype (%): 51%
  Population Mitotic Cells (%): 88%
  Population Normal (%): 83%
  Population Pyknosed Nuclei (%): 31%
  Population Tubulin-Different-Phenotype (%): 66%
  Total Cell Count: 160
[1]; [7]
  Population Apoptotic (%): 50%
  Population Fragmented Nuclei (%): 9%
  Population Healthy Nuclei (%): 85%
  Population Hoechst High Intensity Objects (%): 1%
  Population Membrane Permeable-Phenotype (%): 14%
  Population Mitochondria Different-Phenotype (%): 11%
  Population Mitotic Cells (%): 50%
  Population Normal (%): 98%
  Population Pyknosed Nuclei (%): 5%
  Population Tubulin-Different-Phenotype (%): 17%
  Total Cell Count: 140
[1]; [8]
  Population Apoptotic (%): 16%
  Population Fragmented Nuclei (%): 14%
  Population Healthy Nuclei (%): 81%
  Population Hoechst High Intensity Objects (%): 8%
  Population Membrane Permeable-Phenotype (%): 10%
  Population Mitochondria Different-Phenotype (%): 21%
  Population Mitotic Cells (%): 83%
  Population Normal (%): 91%
  Population Pyknosed Nuclei (%): 3%
  Population Tubulin-Different-Phenotype (%): 19%
  Total Cell Count: 103
[1]; [9]
  Population Apoptotic (%): 36%
  Population Fragmented Nuclei (%): 8%
  Population Healthy Nuclei (%): 27%
  Population Hoechst High Intensity Objects (%): 19%
  Population Membrane Permeable-Phenotype (%): 19%
  Population Mitochondria Different-Phenotype (%): 68%
  Population Mitotic Cells (%): 64%
  Population Normal (%): 80%
  Population Pyknosed Nuclei (%): 64%
  Population Tubulin-Different-Phenotype (%): 55%
  Total Cell Count: 268
[1]; [10]
  Population Apoptotic (%): 29%
  Population Fragmented Nuclei (%): 18%
  Population Healthy Nuclei (%): 23%
  Population Hoechst High Intensity Objects (%): 21%
  Population Membrane Permeable-Phenotype (%): 11%
  Population Mitochondria Different-Phenotype (%): 57%
  Population Mitotic Cells (%): 70%
  Population Normal (%): 78%
  Population Pyknosed Nuclei (%): 58%
  Population Tubulin-Different-Phenotype (%): 48%
  Total Cell Count: 181
[2]; 6 h, replicate number 1, timepoint 6 hours
  Growth Rate: 0
[2]; 12 h, replicate number 1, timepoint 12 hours
  Growth Rate: 0
[2]; 18 h, replicate number 1, timepoint 18 hours
  Growth Rate: 0
[2]; 24 h, replicate number 1, timepoint 24 hours
  Growth Rate: 0
